ChEMBL document CHEMBL1147679, “Differential inhibition of group IVA and group VIA phospholipases A2 by 2-oxoamides” (2006)
Active and inactive are the calls of the source. The rule behind the calls is not given here.

Columns and labels:
[1] = molecular target: T1, 85/88 kDa calcium-independent phospholipase A2 (Homo sapiens) (UniProt O60733); assay: Inhibition of group 6A iPLA2
T1 sequence (whole entry): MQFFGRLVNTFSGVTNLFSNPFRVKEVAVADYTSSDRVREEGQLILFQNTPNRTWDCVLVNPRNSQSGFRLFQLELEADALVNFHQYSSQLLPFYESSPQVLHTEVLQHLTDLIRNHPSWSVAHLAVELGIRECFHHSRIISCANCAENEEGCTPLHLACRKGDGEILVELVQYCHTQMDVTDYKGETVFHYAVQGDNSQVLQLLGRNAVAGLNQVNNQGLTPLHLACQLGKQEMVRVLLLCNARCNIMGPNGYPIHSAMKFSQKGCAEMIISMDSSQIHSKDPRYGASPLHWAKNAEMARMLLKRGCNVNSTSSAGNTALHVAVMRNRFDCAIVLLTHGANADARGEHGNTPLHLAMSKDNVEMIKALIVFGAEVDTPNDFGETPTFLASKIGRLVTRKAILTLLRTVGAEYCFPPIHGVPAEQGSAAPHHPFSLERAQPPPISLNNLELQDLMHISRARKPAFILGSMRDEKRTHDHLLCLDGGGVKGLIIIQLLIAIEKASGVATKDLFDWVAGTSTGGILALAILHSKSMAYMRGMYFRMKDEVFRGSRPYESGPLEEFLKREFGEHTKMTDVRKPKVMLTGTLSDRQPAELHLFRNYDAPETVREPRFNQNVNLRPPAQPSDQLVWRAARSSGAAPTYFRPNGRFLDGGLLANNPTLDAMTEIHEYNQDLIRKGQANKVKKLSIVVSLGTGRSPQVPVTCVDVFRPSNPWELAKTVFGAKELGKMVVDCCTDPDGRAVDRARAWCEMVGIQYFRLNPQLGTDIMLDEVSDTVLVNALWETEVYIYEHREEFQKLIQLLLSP
Summary of the method: (§1)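 Recombinant human GVIA-2 iPLA2 (His-tagged) was expressed in Sf9 cells by baculovirus and purified on Ni-NTA. Enzyme (190 ng) acted on mixed micelles of 100 µM DPPC with [14C]-palmitoyl PC tracer and 400 µM Triton X-100, in HEPES pH 7.5 with EDTA, DTT and ATP and 1% DMSO. Runs were 30 min at 40 °C, read by modified Dole assay. XI(50) (mole fraction) came from a logarithmic or linear fit; highest dose 0.091 mole fraction.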

RAW264.7 = assay: Inhibition of LPS-stimulated prostaglandin PGE2 production in mouse RAW 264.7 macrophage-like cell line; assay type: functional
Summary of the method: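 RAW 264.7 cells in DMEM/10% FCS were plated at 5×10^5 per well, allowed to adhere 24 h, then held serum-free 18 h. Inhibitors, in DMSO (<0.5% v/v) diluted into serum-free medium, were added 30 min before 100 ng/mL E. coli 0111:B4 LPS for 24 h. Medium PGE2 was quantified by LC-MS (negative ESI, MRM) against a deuterated PGE2 internal standard.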

[2] = molecular target: T2, Cytosolic phospholipase A2 (Homo sapiens) (UniProt P47712); assay: Inhibition of group 4A cPLA2
T2 sequence (whole entry): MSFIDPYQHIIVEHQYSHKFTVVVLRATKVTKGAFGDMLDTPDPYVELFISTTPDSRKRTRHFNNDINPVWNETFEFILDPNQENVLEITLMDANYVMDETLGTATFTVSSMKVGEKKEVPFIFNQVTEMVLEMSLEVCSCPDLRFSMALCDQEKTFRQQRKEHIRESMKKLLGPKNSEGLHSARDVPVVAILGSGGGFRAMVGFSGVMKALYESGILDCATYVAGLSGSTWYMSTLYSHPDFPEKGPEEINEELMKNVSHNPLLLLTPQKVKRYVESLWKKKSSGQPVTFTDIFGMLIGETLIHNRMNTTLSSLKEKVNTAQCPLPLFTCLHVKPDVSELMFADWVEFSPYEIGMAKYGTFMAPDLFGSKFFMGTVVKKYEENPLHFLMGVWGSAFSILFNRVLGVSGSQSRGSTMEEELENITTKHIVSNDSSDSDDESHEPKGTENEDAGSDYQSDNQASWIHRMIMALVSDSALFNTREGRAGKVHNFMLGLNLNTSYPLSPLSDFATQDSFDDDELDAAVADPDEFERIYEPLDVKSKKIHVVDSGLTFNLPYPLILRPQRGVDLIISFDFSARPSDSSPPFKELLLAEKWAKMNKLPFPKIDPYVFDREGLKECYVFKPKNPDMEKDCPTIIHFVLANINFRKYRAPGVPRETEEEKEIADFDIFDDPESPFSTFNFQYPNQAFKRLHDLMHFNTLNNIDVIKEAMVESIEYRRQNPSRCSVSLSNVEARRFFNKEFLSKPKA
Summary of the method: (§2)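 Native human GIVA cPLA2 (10 ng) was assayed in 100 mM HEPES pH 7.5 with 80 µM CaCl2, 0.1 mg/mL fatty-acid-free BSA and 2 mM DTT. Substrate was 97 µM 1-palmitoyl-2-[14C]-arachidonoyl PC with 3 µM PIP2 and 400 µM Triton X-100 micelles, plus 1% DMSO. Runs were 30 min at 40 °C, read by modified Dole assay. Potency is XI(50) in surface mole fraction; highest dose 0.091 mole fraction.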

[3] = molecular target: T2, Cytosolic phospholipase A2 (Homo sapiens); assay: Inhibition of group 4A cPLA2 at 0.091 mole fraction; summary of the method: as §2
[4] = molecular target: T1, 85/88 kDa calcium-independent phospholipase A2 (Homo sapiens); assay: Inhibition of group 6A iPLA2 at 0.091 mole fraction; summary of the method: as §1
[5] = molecular target: T2, Cytosolic phospholipase A2 (Homo sapiens); assay: Inhibition of group 4A cPLA2 at 0.01 mole fraction
[6] = molecular target: T1, 85/88 kDa calcium-independent phospholipase A2 (Homo sapiens); assay: Inhibition of group 6A iPLA2 at 0.02 mole fraction

XI50 (mole fraction) [2] | inhibition [3] [%] | inhibition [4] [%] | SMILES | further results
0.018 | – | – | CCCCCCCCCCCCCCC(=O)C(=O)N[C@@H](/C=C/C(=O)OC)CCCC | XI50 (mole fraction) [1]: 0.032; Inhibition (RAW264.7): 40%
– | 0 | 25 | CCCCCCCCCCCCCCC(=O)C(=O)NCCCC(=O)OC | inhibition (RAW264.7): inactive
– | 0 | 0 | NC(=O)C(=O)CCCCc1ccccc1 | –
0.011 | – | 0 | CCCCCCCC/C=C\CCCCCCCC(=O)C(=O)NCCCC(=O)O | –
– | – | – | CCCCCCCCCCCCCC(=O)C(N)=O | inhibition [5]: 0%; inhibition [6]: 0%
– | 0 | 0 | O=C(O)CCCNC(=O)C(=O)CCCc1ccccc1 | –
0.003 | – | 0 | CCCCCCCCCCCCCCC(=O)C(=O)N[C@H](/C=C/C(=O)O)CCCC | –
– | – | – | CCCCCCCCCCCCCCCCNC(=O)C(=O)CC | inhibition [5]: 0%; inhibition [6]: 25%
– | 0 | 0 | O=C(O)CCCNC(=O)C(=O)CCCCc1ccccc1 | –
– | 0 | 0 | COC(=O)CCCNC(=O)C(=O)CCCCc1ccccc1 | –
– | 0 | 0 | COC(=O)CCCNC(=O)C(=O)CCCc1ccccc1 | –
0.012 | – | – | CCCCCCCC/C=C\CCCCCCCC(=O)C(=O)NCCCC(=O)OC | XI50 (mole fraction) [1]: 0.067; Inhibition (RAW264.7): 40%
0.017 | – | 0 | CCCCCCCCCCCCCCC(=O)C(=O)NCCCC(=O)O | –
– | – | – | CCCCCCCCCCCCCCC(=O)C(=O)NCCCCCC | inhibition [5]: 0%; inhibition [6]: 25%
